Assay outcomes deposited in PubChem by several laboratories.
L major viab = Leishmania major promastigote growth inhibition, primary screen. Leishmania major promastigotes, resazurin fluorescence viability. 9% of 200,000 active. inhibition, % at 10 µM. AID 1063, 2008; in the data active = inhibition above about 50%;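 also: promastigotes grown with compound for 44 hours at 28 °C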
UPR XBP1 act = activators of adaptive XBP1 UPR arm, primary screen, cell-based, CHO-XBP1 luciferase reporter, luminescence, uHTS; IRE1-XBP1 UPR activation; percent of tunicamycin response, DMSO as zero; activation, % at 20 µM; 0.33% of 330,000 active;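 active = versus positive control, 20 µM dose yields 30% or more activation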;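 also: 100% = tunicamycin at 10 µg/mL and 0% = DMSO only wells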
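Assay system: IRE1-XBP1 luciferase reporter CHO line. Input: 1000 cells/well. Buffer or medium: F12 with 10% serum. Doses: 20 µM, 1% DMSO. Times: overnight seeding at 37 °C, 6 h compound treatment at 37 °C. Technique: Steady-Glo luciferase glow luminescence, 10 min after reagent addition.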
CHOP inhibitor = inhibitors of CHOP promoter induction, primary screen, cell-based, unfolded protein response, luciferase reporter. inhibition, % at 10 µM. 3.8% of 220,000 active. CHO-K1 CHOP-promoter luciferase, tunicamycin-induced, 15-18 h;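 active = compounds that reduced the stress-induced luciferase reporter signal by more than about 70% of percent inhibition, limit read from the data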;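 also: 0% = tunicamycin plus vehicle and 100% = wells without tunicamycin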
UPR CHOP act = activators of apoptotic CHOP UPR arm, primary screen, cell-based, CHO-CHOP luciferase reporter, luminescence, uHTS. UPR activation; percent of tunicamycin response over DMSO baseline. activation, % at 10 µM. 0.34% of 330,000 active. AID 449763, 2010;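 active = at 10 µM dose, activation of 40% or more, normalized to positive control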;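 also: 100% = tunicamycin at 10 µg/mL and 0% = DMSO alone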
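assay system = CHO CHOP reporter cells | amount = 500 CHO-CHOP cells per well | buffer or medium = F12 with 10% FBS | incubation = 16-18 h cell attachment, then 6 h compound exposure, 37 °C | detection = luminescence read with Steady-Glo | read-out = percent activation relative to tunicamycin control | controls = tunicamycin high control, DMSO low control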
T cruzi repl = inhibitors of intracellular T. cruzi growth, primary screen, luminescence, NIH3T3 host cells | T. cruzi beta-gal in NIH3T3, 90 h | inhibition, % (no concentration beside the values) | 1.4% of 300,000 active | AID 1885, 2009;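 active = mean inhibition across valid replicates above about 55%, limit read from the data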;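 also: signal also drops with host cell toxicity which is not excluded here; 0% = plate median of DMSO wells and 100% = zero luminescence signal; higher percent means less beta-gal luminescence so fewer parasites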
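System: Mouse NIH/3T3 fibroblasts infected with β-gal-expressing T. cruzi Tulahuen C4 | Quantity: NIH/3T3 cells, 5,000 per well | Reagent: 5000 reporter trypomastigotes per well | Dosing: Compound pinned at 50 nL/well, DMSO | Schedule: 3 h host attachment, then at least 90 h co-culture | Detection: GalScreen luminescence, 60 min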
Dynein transport = inhibitors of GR-EGFP nuclear translocation, primary screen, dynein cargo transport inhibitor project, imaging, high-content, 3617.4 mouse cells. 0.47% of 220,000 active. test concentration mostly 20 µM; stimulated with dexamethasone, 1 µM; stronger effect = lower value. z-score, hits read low;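 active = plate z-score of nuclear minus cytoplasmic receptor signal below a set negative limit, without overly bright fluorescence or cell loss, cut at about -3.5 in these data, passing the limit was not always enough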;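 also: z-score of nuclear minus cytoplasmic ring GR-EGFP intensity difference per well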
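Buffer or medium: tetracycline-free induction medium containing charcoal-stripped FBS / Reagent: dexamethasone agonist, 1.0 µM final, for 30 min / Technique: automated 10x imaging of fixed Hoechst-stained cells / Times: induction 48 h, compound 1 h, agonist 30 min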
* = called active by the depositor. Many of the other results were omitted from the sample, so hits are more common in it than they were.

How did CCN(CC)S(=O)(=O)c1cc(C(=O)Nc2cc(C)on2)c(Cl)cc1Cl do in these assays?
UPR XBP1 act: -6; UPR CHOP act: 4; T cruzi repl: 9

What do the screens show for `Cc1cc2cc(C)c3nnc(SCC(=O)Nc4ccc(S(=O)(=O)N5CCCCC5)cc4)n3c2cc1C`?
L major viab: 56*; UPR XBP1 act: -2; CHOP inhibitor: 28; UPR CHOP act: 0; T cruzi repl: 9; Dynein transport: 0.35

What do the screens show for `CC1CN(c2ccc([N+](=O)[O-])cn2)CC(C)O1` (stereo not drawn)?
UPR XBP1 act: -1; CHOP inhibitor: 6; UPR CHOP act: 2; T cruzi repl: -12; Dynein transport: -0.29

What do the screens show for `O=C(Nc1ccc(C2=NCCN2)cc1)c1ccc(Cl)c(C(=O)Nc2ccc(C3=NCCN3)cc2)c1`?
UPR XBP1 act: -3; CHOP inhibitor: 7; UPR CHOP act: 0; T cruzi repl: -5; Dynein transport: 0.32

Results for CCN(c1ccccc1)c1nc(=O)c2cccnc2s1 ?
L major viab: -4; UPR XBP1 act: 1; CHOP inhibitor: -4; UPR CHOP act: 1; T cruzi repl: -2; Dynein transport: -0.18

How did Cc1cc(C)c(S(=O)(=O)N2CCCOC2CNC(=O)C(=O)NCCCn2ccnc2)c(C)c1 (stereo not drawn) do in these assays?
L major viab: 54*; UPR XBP1 act: 0; CHOP inhibitor: 36; UPR CHOP act: 0; T cruzi repl: -5; Dynein transport: -0.35

What do the screens show for `COc1ccc(N(CC(=O)NCCC2=CCCCC2)S(=O)(=O)c2ccccc2F)cc1`?
UPR XBP1 act: -1; CHOP inhibitor: 32; UPR CHOP act: -1; T cruzi repl: 4; Dynein transport: 0.44

How did O=C(O)/C=C/c1ccc2noc(-c3ccccc3)c2c1 do in these assays?
L major viab: 0; UPR XBP1 act: -1; CHOP inhibitor: 49; UPR CHOP act: 3; T cruzi repl: -5; Dynein transport: -0.085

What do the screens show for `COc1ccc(C(c2nnnn2C2CCCCC2)N2CCN(C)CC2)c(OC)c1` (stereo not drawn)?
L major viab: 5; UPR XBP1 act: -1; CHOP inhibitor: 15; UPR CHOP act: -2; T cruzi repl: 5; Dynein transport: -0.49

Results for O=C(Nc1c[nH]c(=O)[nH]c1=O)c1cc([N+](=O)[O-])cc([N+](=O)[O-])c1 ?
UPR XBP1 act: -1; UPR CHOP act: -2; T cruzi repl: 3

How did COc1ccccc1C(O)(c1ccccc1)C(CN1CCOCC1)c1ccccc1 (stereo not drawn) do in these assays?
L major viab: 39; UPR XBP1 act: 2; CHOP inhibitor: 2; UPR CHOP act: -1; T cruzi repl: 3; Dynein transport: -0.79

What do the screens show for `Cc1cccc(C)c1OCCCCCNCCO`?
L major viab: 89*; UPR XBP1 act: -2; CHOP inhibitor: 39; UPR CHOP act: -1; T cruzi repl: 10; Dynein transport: -0.18

How did CN1CCC2(CC1)N=C(c1ccc(F)cc1)C(=S)N2C(=O)c1ccc(C(C)(C)C)cc1 do in these assays?
L major viab: 0; UPR XBP1 act: 1; CHOP inhibitor: 81*; UPR CHOP act: 4; T cruzi repl: 30; Dynein transport: -0.62

How did CCOc1ccc(NC(=O)NC2CCS(=O)(=O)C2)cc1 (stereo not drawn) do in these assays?
UPR XBP1 act: -1; UPR CHOP act: -2; T cruzi repl: -9

What do the screens show for `N#CC1=C(N)Oc2n[nH]c(-c3cccs3)c2C1C1C=CCCC1` (stereo not drawn)?
L major viab: 24; UPR XBP1 act: -3; CHOP inhibitor: 96*; UPR CHOP act: -1; T cruzi repl: 1; Dynein transport: 1.3

What do the screens show for `O=C1NCCCc2c1oc1ccc(O)cc21`?
L major viab: 17; UPR XBP1 act: -1; CHOP inhibitor: 0; UPR CHOP act: -1; T cruzi repl: -6; Dynein transport: 0.033

Results for CC(Sc1n[nH]c(-c2cccs2)n1)C(=O)N1CCCC1 (stereo not drawn) ?
UPR XBP1 act: 0; UPR CHOP act: 2

What do the screens show for `COc1cccc(CN2CCCC(C(=O)Nc3ccc(-c4cscn4)cc3)C2)c1` (stereo not drawn)?
UPR XBP1 act: -1; UPR CHOP act: 2; T cruzi repl: 8

How did COc1ccc(-c2[nH]ncc2/C=C(/C#N)C(=O)NC2CCCCC2)cc1 do in these assays?
L major viab: 66*; UPR XBP1 act: -1; CHOP inhibitor: 31; UPR CHOP act: 0; T cruzi repl: 1; Dynein transport: -0.39

What do the screens show for `Cc1ccc(NC(=O)COC(=O)c2cccc3c(=O)c(C)c(-c4ccccc4)oc23)cc1`?
L major viab: 66*; UPR XBP1 act: -1; CHOP inhibitor: 8; UPR CHOP act: 2; T cruzi repl: 6; Dynein transport: -0.78

What do the screens show for `CC(=O)C1=C(C)NC(SCC(=O)c2ccccc2)=C(C#N)C1c1ccco1` (stereo not drawn)?
L major viab: 8; UPR XBP1 act: 3; CHOP inhibitor: -2; UPR CHOP act: 4; T cruzi repl: 8; Dynein transport: 1.3

Results for O=c1c2c3c(sc2n2cnnc2n1Cc1ccccc1)CN(Cc1ccccc1)CC3 ?
L major viab: 100*; UPR XBP1 act: 0; UPR CHOP act: 3; T cruzi repl: 10; Dynein transport: 0.42

How did O=C(C1CCCN(Cc2ccc(Cl)cc2)C1)N1CCCCC1 (stereo not drawn) do in these assays?
UPR XBP1 act: 3; UPR CHOP act: 0; T cruzi repl: 57*

Results for COc1ccc(-c2nc(-c3ccc(NC(=O)c4ccncc4)cc3)no2)cc1OC ?
L major viab: 8; UPR XBP1 act: -3; CHOP inhibitor: 72*; UPR CHOP act: 1; T cruzi repl: 49; Dynein transport: 1.2

How did Cc1cc(C)c(CSc2ncc(-c3ccc([N+](=O)[O-])cc3)[nH]2)c(C)c1 do in these assays?
L major viab: 97*; UPR XBP1 act: -4; CHOP inhibitor: 75*; UPR CHOP act: 0; T cruzi repl: 58*; Dynein transport: 1.9

What do the screens show for `COc1ccc(N=N/C(=C\O)C(=O)c2cccs2)cc1`?
L major viab: 69*; UPR XBP1 act: 0; CHOP inhibitor: 72*; UPR CHOP act: 3; T cruzi repl: 1; Dynein transport: -0.052

How did COc1ccc(-c2c(NC(=O)c3ccco3)oc3ccccc3c2=O)cc1OC do in these assays?
UPR XBP1 act: -1; UPR CHOP act: 0; T cruzi repl: -7
